Each block holds one molecule with its values, some of them ahead of it.
Columns and labels:
Type in all cases: cell-based
[1] = molecular target: T1, Muscarinic acetylcholine receptor M2 (Homo sapiens, UniProt P08172); experiment: Displacement of [3H]-NMS from human muscarinic M2 receptor stably expressed in CHO-K9 cells by radioligand competitive binding assay
T1 sequence (P08172 whole entry): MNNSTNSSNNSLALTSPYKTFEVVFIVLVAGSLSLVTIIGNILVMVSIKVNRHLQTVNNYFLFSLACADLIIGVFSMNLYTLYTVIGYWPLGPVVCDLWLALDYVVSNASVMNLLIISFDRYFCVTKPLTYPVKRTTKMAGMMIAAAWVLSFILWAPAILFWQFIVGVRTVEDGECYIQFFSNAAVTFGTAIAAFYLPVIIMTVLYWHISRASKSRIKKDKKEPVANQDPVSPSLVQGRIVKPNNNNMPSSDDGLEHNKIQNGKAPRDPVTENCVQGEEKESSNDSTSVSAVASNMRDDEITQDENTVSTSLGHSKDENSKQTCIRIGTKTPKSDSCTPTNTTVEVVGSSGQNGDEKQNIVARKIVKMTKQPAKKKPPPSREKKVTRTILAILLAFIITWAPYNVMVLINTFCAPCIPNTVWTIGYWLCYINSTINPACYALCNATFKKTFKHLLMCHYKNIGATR
Outline: (§1)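 Equilibrium competition binding at live CHO-hMxR cells with [3H]NMS at M1 0.2, M2 0.2, M3 0.2, M4 0.1, M5 0.3 nM. […] Four-parameter logistic fit converted to pKi; at least three experiments in triplicate (some two).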

[2] = molecular target: T2, Muscarinic acetylcholine receptor M1 (Homo sapiens, UniProt P11229); experiment: Displacement of [3H]-NMS from human muscarinic M1 receptor stably expressed in CHO-K9 cells by radioligand competitive binding assay; outline: as §1
T2 sequence (P11229 whole entry): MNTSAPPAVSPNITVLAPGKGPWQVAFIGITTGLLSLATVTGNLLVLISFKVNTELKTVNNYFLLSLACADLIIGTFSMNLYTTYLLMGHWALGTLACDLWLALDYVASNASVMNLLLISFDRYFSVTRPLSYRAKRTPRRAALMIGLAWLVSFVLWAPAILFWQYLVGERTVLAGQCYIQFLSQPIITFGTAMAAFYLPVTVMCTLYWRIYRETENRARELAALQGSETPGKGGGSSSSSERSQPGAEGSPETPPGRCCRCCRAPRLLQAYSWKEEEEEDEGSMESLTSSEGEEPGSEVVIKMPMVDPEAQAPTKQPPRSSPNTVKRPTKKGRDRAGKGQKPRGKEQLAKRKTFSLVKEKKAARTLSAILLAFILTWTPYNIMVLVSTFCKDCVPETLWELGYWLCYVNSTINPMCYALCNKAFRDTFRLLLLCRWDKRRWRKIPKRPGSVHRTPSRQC

[3] = molecular target: Muscarinic acetylcholine receptor M3 (Homo sapiens, UniProt P20309); experiment: Displacement of [3H]-NMS from human muscarinic M3 receptor stably expressed in CHO-K9 cells by radioligand competitive binding assay; outline: as §1
Chain of Muscarinic acetylcholine receptor M3 (P20309 whole entry): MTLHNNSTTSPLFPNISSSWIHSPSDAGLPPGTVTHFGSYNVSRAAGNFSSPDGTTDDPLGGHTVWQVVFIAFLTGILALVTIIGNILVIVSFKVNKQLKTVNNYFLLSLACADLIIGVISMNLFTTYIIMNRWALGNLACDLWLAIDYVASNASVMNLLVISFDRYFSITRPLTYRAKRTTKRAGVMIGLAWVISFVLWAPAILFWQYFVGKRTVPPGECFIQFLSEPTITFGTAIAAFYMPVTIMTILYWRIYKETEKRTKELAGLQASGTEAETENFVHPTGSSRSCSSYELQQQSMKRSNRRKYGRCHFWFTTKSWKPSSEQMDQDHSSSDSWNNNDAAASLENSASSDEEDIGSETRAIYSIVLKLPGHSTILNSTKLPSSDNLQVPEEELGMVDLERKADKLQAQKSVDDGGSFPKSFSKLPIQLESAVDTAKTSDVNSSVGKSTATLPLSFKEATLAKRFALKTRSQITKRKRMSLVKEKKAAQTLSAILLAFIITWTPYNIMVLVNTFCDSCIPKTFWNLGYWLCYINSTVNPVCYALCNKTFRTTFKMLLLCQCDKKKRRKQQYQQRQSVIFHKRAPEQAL

[4] = molecular target: T3, Muscarinic acetylcholine receptor M4 (Homo sapiens, UniProt P08173); experiment: Displacement of [3H]-NMS from human muscarinic M4 receptor stably expressed in CHO-K9 cells by radioligand competitive binding assay; outline: as §1
T3 sequence (P08173 whole entry): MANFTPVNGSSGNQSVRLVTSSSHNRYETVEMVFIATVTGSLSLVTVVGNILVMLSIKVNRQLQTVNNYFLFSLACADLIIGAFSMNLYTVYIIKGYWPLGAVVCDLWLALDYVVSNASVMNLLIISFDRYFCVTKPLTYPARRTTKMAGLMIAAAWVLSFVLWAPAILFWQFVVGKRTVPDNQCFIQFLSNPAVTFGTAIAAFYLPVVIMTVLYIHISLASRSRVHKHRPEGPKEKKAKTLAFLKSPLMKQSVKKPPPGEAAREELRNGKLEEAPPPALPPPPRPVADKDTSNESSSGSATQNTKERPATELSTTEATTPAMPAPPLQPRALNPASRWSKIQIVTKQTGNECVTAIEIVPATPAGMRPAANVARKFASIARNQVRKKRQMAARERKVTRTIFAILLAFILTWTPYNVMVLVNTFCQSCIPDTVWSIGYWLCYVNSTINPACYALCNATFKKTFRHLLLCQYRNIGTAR

[5] = molecular target: T4, Muscarinic acetylcholine receptor M5 (Homo sapiens, UniProt P08912); experiment: Displacement of [3H]-NMS from human muscarinic M5 receptor stably expressed in CHO-K9 cells by radioligand competitive binding assay; outline: as §1
T4 sequence (P08912 whole entry): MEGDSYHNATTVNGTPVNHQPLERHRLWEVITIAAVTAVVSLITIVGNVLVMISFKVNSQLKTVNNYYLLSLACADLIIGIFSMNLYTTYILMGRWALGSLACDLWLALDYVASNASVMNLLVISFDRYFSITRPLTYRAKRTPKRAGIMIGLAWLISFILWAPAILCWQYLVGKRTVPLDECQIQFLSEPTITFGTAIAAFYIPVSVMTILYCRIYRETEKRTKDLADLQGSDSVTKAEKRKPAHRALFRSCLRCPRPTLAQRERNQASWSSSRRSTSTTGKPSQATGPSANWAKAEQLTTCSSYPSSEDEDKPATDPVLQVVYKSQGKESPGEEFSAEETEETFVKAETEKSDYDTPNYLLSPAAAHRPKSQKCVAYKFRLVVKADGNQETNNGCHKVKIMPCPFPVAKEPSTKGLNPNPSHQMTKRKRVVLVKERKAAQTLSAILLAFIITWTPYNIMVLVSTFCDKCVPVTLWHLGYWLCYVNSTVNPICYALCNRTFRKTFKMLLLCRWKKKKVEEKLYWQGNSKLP

[6] = molecular target: T1, Muscarinic acetylcholine receptor M2; experiment: Displacement of 4-(2-((1E,3E)-5-((E)-3,3-Dimethyl-1-(6-oxo-6-((2-(3-(1-(4-(1-(2-oxo-2-(11-oxo-10,11-dihydro-5H-dibenzo[b,e][1,4]diazepin-5-yl)ethyl)piperidin-4-yl)butyl)-1H-imidazol-4-yl)propanamido)ethyl)-amino)hexyl)-5-sulfoindolin-2-ylidene)penta-1,3-dien-1-yl)-3,3-dimethyl-3H-indol-1-ium-1-yl)butane-1-sulfonateHydrotrifluoroacetate fluorescent tracer from human muscarinic M2 receptor expressed in […] cells measured after 60 mins by Hoechst H33342 dye based confocal plate reader assay
[7] = molecular target: T1, Muscarinic acetylcholine receptor M2; experiment: Displacement of 4-(2-((1E,3E)-5-((E)-1-(6-((3,5-Bis((2-(3-(1-(4-(1-(2-oxo-2-(11-oxo-10,11-dihydro-5H-dibenzo[b,e][1,4]diazepin-5-yl)ethyl)piperidin-4-yl)butyl)-1H-imidazol-4-yl)propanamido)ethyl)carbamoyl)benzyl)amino)-6-oxohexyl)-3,3-dimethyl-5-sulfoindolin-2-ylidene)penta-1,3-dien-1-yl)-3,3-dimethyl-3H-indol-1-ium-1-yl)butane-1-sulfonate Tris(hydrotrifluoroacetate) fluorescent tracer from human muscarinic M2 receptor expressed in […] cells measured after 60 mins by Hoechst H33342 dye based confocal plate reader assay

Compound: CC1(C)C(/C=C/C=C/C=C2/N(CCCCCC(=O)NCCNC(=O)CCc3cn(CCCCC4CCN(CC(=O)N5c6ccccc6NC(=O)c6ccccc65)CC4)cn3)c3ccccc3C2(C)C)=[N+](CCCCS(=O)(=O)[O-])c2ccccc21
- Ki [1]: 0.933 nM

Compound: CC1(C)C(/C=C/C=C/C=C2/N(CCCCCC(=O)NCc3cc(C(=O)NCCNC(=O)CCc4cn(CCCCC5CCN(CC(=O)N6c7ccccc7NC(=O)c7ccccc76)CC5)cn4)cc(C(=O)NCCNC(=O)CCc4cn(CCCCC5CCN(CC(=O)N6c7ccccc7NC(=O)c7ccccc76)CC5)cn4)c3)c3ccccc3C2(C)C)=[N+](CCCCS(=O)(=O)[O-])c2ccccc21
- Ki [1]: 1.41 nM

Compound: C[N+]1=C(/C=C/C=C/C=C2/N(CCCCCC(=O)NCCN3CCN(CCCCC4CCN(CC(=O)N5c6ccccc6NC(=O)c6ccccc65)CC4)CC3)c3ccccc3C2(C)C)C(C)(C)c2ccccc21
- Ki [2]: 15.1 nM
- Ki [1]: 4.47 nM
- Ki [3]: 85.1 nM
- Ki [4]: 18.6 nM
- Ki [5]: 69.2 nM

Compound: NCCCCC1CCN(CC(=O)N2c3ccccc3NC(=O)c3ccccc32)CC1
- Ki [1]: 10.7 nM

Compound: CCC(=O)NCc1cc(C(=O)NCCNC(=O)CCc2cn(CCCCC3CCN(CC(=O)N4c5ccccc5NC(=O)c5ccccc54)CC3)cn2)cc(C(=O)NCCNC(=O)CCc2cn(CCCCC3CCN(CC(=O)N4c5ccccc5NC(=O)c5ccccc54)CC3)cn2)c1
- Ki [6]: 0.355 nM
- Ki [7]: 0.525 nM

Continued by falling Ki [1], values first:

- Ki [1]: 0.589 nM
Compound: NCCNC(=O)CCc1cn(CCCCC2CCN(CC(=O)N3c4ccccc4NC(=O)c4ccccc43)CC2)cn1

- Ki [2]: 5.89 nM
- Ki [1]: 0.182 nM
- Ki [3]: 145 nM
- Ki [4]: 0.447 nM
- Ki [5]: 234 nM
Compound: NCCN1CCN(CCCCC2CCN(CC(=O)N3c4ccccc4NC(=O)c4ccccc43)CC2)CC1
